Assay type in all cases: functional, cell-based
Experiment [1] can be described thus: Cytotoxicity against human MDA-MB-435 cells assessed as decrease in cell viability after 72 hrs by cell titer 96 one solution assay. To be noted: MDA-MB-435, 72 h. A digest of the protocol: (§1)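 Cells grown at 37 °C, 5% CO2 in RPMI 1640 with 10% FBS, penicillin 100 units/mL, streptomycin 100 μg/mL. Log-phase cells trypsinized, washed twice, seeded at 5000/well, left overnight. DMSO-dissolved samples added at 20, 4, 0.8, 0.16, 0.032 μM (final DMSO 0.5%). After 72 h at 37 °C, viable cells read by MTS-type absorbance kit. IC50 in μM relative to DMSO control.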

The nature of experiment [2]: Cytotoxicity against human MDA-MB-231 cells assessed as decrease in cell viability after 72 hrs by cell titer 96 one solution assay. The settings on record: MDA-MB-231, 72 h. A digest of the protocol: as §1
A short description of experiment [3]: Cytotoxicity against human OVCAR3 cells assessed as decrease in cell viability after 72 hrs by cell titer 96 one solution assay. The settings on record: OVCAR-3, 72 h. A digest of the protocol: as §1

pIC50: −log10 of the molar value.

As for `COc1cc2c(c(O)c1C=O)C[C@H]1OC(=O)[C@]3(C)[C@H]1[C@]21CC[C@]3(O)OC1`, the pIC50 in experiment [1], in experiment [2] and in experiment [3] was below 4.70 in each case.

`C[C@]12C(=O)O[C@@H]3[C@@H](O)[C@H]4c5occc5C(=O)C[C@H]4[C@]4(CO[C@@]1(O)[C@@H](O)C4)[C@@H]32`: the pIC50 in experiment [1] is 5.54; in experiment [2], 5.12; in experiment [3], 5.12.

For the compound `COc1cc2c(c3occc13)[C@@H](O)[C@@]1(O)OC[C@@]23CCC(=O)[C@@H](C)[C@@H]31`, the pIC50 in experiment [1], in experiment [2] and in experiment [3] was below 4.70 each time.

On to `C[C@]12C(=O)O[C@@H]3C[C@H]4C5=C(CC[C@H]4[C@]4(CO[C@@]1(O)[C@@H](O)C4)[C@@H]32)C(=O)CO5`, for which the negative logarithm of the IC50 (pIC50) was 5.83 in experiment [1], 5.55 in experiment [2] and 5.49 in experiment [3].

Regarding `COc1cc2c(c3occc13)[C@H]1OC3O[C@@]4(O)CC[C@@]23[C@H]2[C@@H]1OC(=O)[C@]24C`, the pIC50 in experiment [1], in experiment [2] and in experiment [3] was below 4.70 in each case.

Consider `CC[C@]1(O)C[C@@H]2CN(CCc3c([nH]c4ccccc34)[C@@](C(=O)OC)(c3cc4c(cc3OC)N(C)[C@H]3[C@@](O)(C(=O)OC)[C@H](OC(C)=O)[C@]5(CC)C=CCN6CC[C@]43[C@@H]65)C2)C1` [VINBLASTINE], for which, in experiment [1], the pIC50 was 9.31.

On to `COc1cc2c(c3occc13)[C@H](O)[C@H]1OC(=O)[C@]3(C)[C@H]1[C@]21CC[C@]3(O)OC1`, for which the pIC50 in experiment [1], in experiment [2] and in experiment [3] was below 4.70 throughout.

One may read the pIC50 as the negative decadic logarithm of the IC50, by convention in mol/L.
